Tested on: Fibroblast
Experiment: Multiplex assay against human fibroblast
Assay type: toxicity, cell-based
In short: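 Compound was added to live cells that had been stained at seeding with Hoechst33342, BioTracker Green Microtubule Cytoskeleton Dye, MitoTracker Red and Annexin V Alexa Fluor 680, and imaging followed on a CQ1 microscope at 37°C and 5% CO2. CellPathfinder machine-learning gating divided cells into Hoechst high-intensity objects or normal cells, normal cells into healthy, pyknosed or fragmented nuclei, and pyknosed cells into mitotic or apoptotic. Tubulin, mitochondrial-mass and membrane-permeability phenotypes are per cents of healthy-nucleus cells.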

[1] = 12 h, 1 µM, compound concentration 1 uM, replicate 1
[2] = 12 h, 1 µM, compound concentration 1 uM, replicate 2
[3] = 12 h, 10 µM, compound concentration 10 uM, replicate 1
[4] = 12 h, 10 µM, compound concentration 10 uM, replicate 2
[5] = 24 h, 1 µM, compound concentration 1 uM, replicate 1
[6] = 24 h, 1 µM, compound concentration 1 uM, replicate 2
[7] = 24 h, 10 µM, compound concentration 10 uM, replicate 1
[8] = 24 h, 10 µM, compound concentration 10 uM, replicate 2
[9] = 48 h, 1 µM, compound concentration 1 uM, replicate 1
[10] = 48 h, 1 µM, compound concentration 1 uM, replicate 2
[11] = 48 h, 10 µM, compound concentration 10 uM, replicate 1
[12] = 48 h, 10 µM, compound concentration 10 uM, replicate 2

SMILES: CC(C)(C)c1ccc(S(=O)(=O)Nc2ccc(Cl)cc2C(=O)c2cc[n+]([O-])cc2)cc1 [VERCIRNON]
- Population Apoptotic (%) [1]: 63%
- Population Fragmented Nuclei (%) [1]: 19%
- Population Healthy Nuclei (%) [1]: 65%
- Population Hoechst High Intensity Objects (%) [1]: 2%
- Population Membrane Permeable-Phenotype (%) [1]: 1%
- Population Mitochondria Different-Phenotype (%) [1]: 3%
- Population Mitotic Cells (%) [1]: 36%
- Population Normal (%) [1]: 97%
- Population Pyknosed Nuclei (%) [1]: 15%
- Population Tubulin-Different-Phenotype (%) [1]: 20%
- Total Cell Count [1]: 148
- Population Apoptotic (%) [2]: 50%
- Population Fragmented Nuclei (%) [2]: 27%
- Population Healthy Nuclei (%) [2]: 46%
- Population Hoechst High Intensity Objects (%) [2]: 7%
- Population Membrane Permeable-Phenotype (%) [2]: 6%
- Population Mitochondria Different-Phenotype (%) [2]: 1%
- Population Mitotic Cells (%) [2]: 50%
- Population Normal (%) [2]: 92%
- Population Pyknosed Nuclei (%) [2]: 25%
- Population Tubulin-Different-Phenotype (%) [2]: 41%
- Total Cell Count [2]: 152
- Population Apoptotic (%) [3]: 59%
- Population Fragmented Nuclei (%) [3]: 14%
- Population Healthy Nuclei (%) [3]: 64%
- Population Hoechst High Intensity Objects (%) [3]: 3%
- Population Membrane Permeable-Phenotype (%) [3]: 3%
- Population Mitochondria Different-Phenotype (%) [3]: 1%
- Population Mitotic Cells (%) [3]: 40%
- Population Normal (%) [3]: 96%
- Population Pyknosed Nuclei (%) [3]: 21%
- Population Tubulin-Different-Phenotype (%) [3]: 46%
- Total Cell Count [3]: 107
- Population Apoptotic (%) [4]: 48%
- Population Fragmented Nuclei (%) [4]: 30%
- Population Healthy Nuclei (%) [4]: 44%
- Population Hoechst High Intensity Objects (%) [4]: 5%
- Population Membrane Permeable-Phenotype (%) [4]: 8%
- Population Mitochondria Different-Phenotype (%) [4]: 10%
- Population Mitotic Cells (%) [4]: 51%
- Population Normal (%) [4]: 94%
- Population Pyknosed Nuclei (%) [4]: 25%
- Population Tubulin-Different-Phenotype (%) [4]: 66%
- Total Cell Count [4]: 114
- Population Apoptotic (%) [5]: 55%
- Population Fragmented Nuclei (%) [5]: 23%
- Population Healthy Nuclei (%) [5]: 62%
- Population Hoechst High Intensity Objects (%) [5]: 0%
- Population Membrane Permeable-Phenotype (%) [5]: 4%
- Population Mitochondria Different-Phenotype (%) [5]: 1%
- Population Mitotic Cells (%) [5]: 45%
- Population Normal (%) [5]: 99%
- Population Pyknosed Nuclei (%) [5]: 14%
- Population Tubulin-Different-Phenotype (%) [5]: 27%
- Total Cell Count [5]: 141
- Population Apoptotic (%) [6]: 54%
- Population Fragmented Nuclei (%) [6]: 25%
- Population Healthy Nuclei (%) [6]: 57%
- Population Hoechst High Intensity Objects (%) [6]: 7%
- Population Membrane Permeable-Phenotype (%) [6]: 7%
- Population Normal (%) [6]: 92%
- Population Pyknosed Nuclei (%) [6]: 16%
- Population Tubulin-Different-Phenotype (%) [6]: 40%
- Total Cell Count [6]: 142
- Population Apoptotic (%) [7]: 66%
- Population Fragmented Nuclei (%) [7]: 16%
- Population Healthy Nuclei (%) [7]: 66%
- Population Hoechst High Intensity Objects (%) [7]: 1%
- Population Membrane Permeable-Phenotype (%) [7]: 4%
- Population Mitochondria Different-Phenotype (%) [7]: 2%
- Population Mitotic Cells (%) [7]: 33%
- Population Normal (%) [7]: 98%
- Population Pyknosed Nuclei (%) [7]: 16%
- Population Tubulin-Different-Phenotype (%) [7]: 40%
- Total Cell Count [7]: 114
- Population Apoptotic (%) [8]: 41%
- Population Fragmented Nuclei (%) [8]: 32%
- Population Healthy Nuclei (%) [8]: 42%
- Population Hoechst High Intensity Objects (%) [8]: 0%
- Population Membrane Permeable-Phenotype (%) [8]: 21%
- Population Mitochondria Different-Phenotype (%) [8]: 9%
- Population Mitotic Cells (%) [8]: 58%
- Population Normal (%) [8]: 99%
- Population Pyknosed Nuclei (%) [8]: 24%
- Population Tubulin-Different-Phenotype (%) [8]: 82%
- Total Cell Count [8]: 120
- Population Apoptotic (%) [9]: 61%
- Population Fragmented Nuclei (%) [9]: 29%
- Population Healthy Nuclei (%) [9]: 58%
- Population Hoechst High Intensity Objects (%) [9]: 1%
- Population Membrane Permeable-Phenotype (%) [9]: 1%
- Population Mitochondria Different-Phenotype (%) [9]: 1%
- Population Mitotic Cells (%) [9]: 38%
- Population Normal (%) [9]: 98%
- Population Pyknosed Nuclei (%) [9]: 12%
- Population Tubulin-Different-Phenotype (%) [9]: 25%
- Total Cell Count [9]: 151
- Population Apoptotic (%) [10]: 62%
- Population Fragmented Nuclei (%) [10]: 32%
- Population Healthy Nuclei (%) [10]: 55%
- Population Hoechst High Intensity Objects (%) [10]: 6%
- Population Membrane Permeable-Phenotype (%) [10]: 6%
- Population Mitochondria Different-Phenotype (%) [10]: 9%
- Population Mitotic Cells (%) [10]: 37%
- Population Normal (%) [10]: 93%
- Population Pyknosed Nuclei (%) [10]: 11%
- Population Tubulin-Different-Phenotype (%) [10]: 37%
- Total Cell Count [10]: 145
- Population Apoptotic (%) [11]: 62%
- Population Fragmented Nuclei (%) [11]: 22%
- Population Healthy Nuclei (%) [11]: 64%
- Population Hoechst High Intensity Objects (%) [11]: 2%
- Population Membrane Permeable-Phenotype (%) [11]: 1%
- Population Mitochondria Different-Phenotype (%) [11]: 0%
- Population Mitotic Cells (%) [11]: 37%
- Population Normal (%) [11]: 97%
- Population Pyknosed Nuclei (%) [11]: 13%
- Population Tubulin-Different-Phenotype (%) [11]: 38%
- Total Cell Count [11]: 120
- Population Apoptotic (%) [12]: 46%
- Population Fragmented Nuclei (%) [12]: 42%
- Population Healthy Nuclei (%) [12]: 46%
- Population Hoechst High Intensity Objects (%) [12]: 4%
- Population Membrane Permeable-Phenotype (%) [12]: 16%
- Population Mitochondria Different-Phenotype (%) [12]: 12%
- Population Mitotic Cells (%) [12]: 53%
- Population Normal (%) [12]: 95%
- Population Pyknosed Nuclei (%) [12]: 11%
- Population Tubulin-Different-Phenotype (%) [12]: 72%
- Total Cell Count [12]: 122

Source: ChEMBL document CHEMBL5058577, “EUbOPEN Chemogenomics Library 2 (Multiplex)” (2022)
